Converted amounts (≈) assume the structure as drawn. The source made the active and inactive calls. No cut-off for these calls is given here.
Tests used:
[1] = tested on: Platelet; assay: Inhibition of ADP-induced platelet aggregation in platelet-rich human plasma; assay type: functional
How it was run: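 Human platelet-rich plasma; aggregation triggered by 10 µM ADP; IC50 determined.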

[2] = tested on: Liver microsome; assay: Metabolic stability in human liver microsomes assessed as compound remaining; assay type: ADME
How it was run: (§1)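 Liver microsome stability: percent of compound remaining after incubation with […] (3 µM microsomes in some cases).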

[3] = tested on: Liver microsome; assay: Metabolic stability in rat liver microsomes assessed as compound remaining; assay type: ADME; how it was run: as §1
[4] = target: P2Y purinoceptor 1 (Homo sapiens, UniProt P47900); assay: Antagonist activity at P2Y1 receptor in human platelets by FLIPR assay in presence of 2-methylthio-ADP
Sequence of P2Y purinoceptor 1 (P47900 whole entry): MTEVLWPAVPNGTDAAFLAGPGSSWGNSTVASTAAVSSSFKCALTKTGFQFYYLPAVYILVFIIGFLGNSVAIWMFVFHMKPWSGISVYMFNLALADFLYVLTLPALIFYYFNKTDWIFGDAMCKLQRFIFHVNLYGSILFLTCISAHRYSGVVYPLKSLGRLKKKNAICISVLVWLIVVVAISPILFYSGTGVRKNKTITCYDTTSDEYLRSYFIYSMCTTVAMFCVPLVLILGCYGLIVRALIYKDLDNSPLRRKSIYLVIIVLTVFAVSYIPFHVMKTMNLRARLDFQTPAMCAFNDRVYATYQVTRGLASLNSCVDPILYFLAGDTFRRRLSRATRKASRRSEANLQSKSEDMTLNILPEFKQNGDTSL
How it was run: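 Washed human platelets with endogenous P2Y1; calcium signalling read by FLIPR with reduced protein (~0.1% BSA); agonist 2-methylthio-ADP at 1 µM; IC50 given as mean ± SD.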

[5] = tested on: Plasma; assay: Plasma concentration in rabbit at 10 mg/kg, iv; assay type: ADME, organism-based, Oryctolagus cuniculus; design: dose 10 mg/kg, route intravenous; conditions: in vivo
How it was run: (§2)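 Anesthetized rabbits given IV doses of 3, 10 and 30 mg/kg in increasing order; plasma concentrations measured; PR, QRS and QTc intervals read by surface ECG.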

[6] = tested on: Rattus norvegicus; assay: Toxicity in rat assessed as prolongation of mesentric bleeding time at 10 mg/kg, po relative to control; assay type: organism-based; design: dose 10 mg/kg, route oral; conditions: in vivo
How it was run: (§3)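 Pentobarbital-anesthetized rats dosed by oral gavage 1 h before bleeding-time induction. Vehicle was 1 ml/kg of 10% N,N-dimethylacetamide/90% dextrose 5% water, and compound was given at 0.3, 1, 3 and 10 mg/kg. Cuticle and mesenteric bleeding times were measured and expressed as fold prolongation relative to vehicle. Group sizes were indicated per group.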

[7] = tested on: Blood; assay: Drug uptake in rat blood at 1 mg/kg, po; assay type: ADME, organism-based; design: dose 1 mg/kg, route oral; conditions: in vivo, read-out: Drug uptake
[8] = tested on: Oryctolagus cuniculus; assay: Cardiotoxicity in rabbit assessed as PR interval at 3 to 30 mg/kg, iv by surface electrocardiography; assay type: toxicity, organism-based; design: dose 3-30 mg/kg, route intravenous; conditions: in vivo; how it was run: as §2
[9] = tested on: Rattus norvegicus; assay: Toxicity in po dosed pentobarbital anesthetized rat assessed as prolongation of bleeding time measured after 1 hr; assay type: organism-based; conditions: in vivo
How it was run: (§4)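 Pentobarbital-anesthetized rats; vehicle (1 ml/kg of 10% N,N-dimethylacetamide/90% dextrose 5% water) or 0.3, 1, 3, 10 mg/kg by oral gavage 1 h before FeCl2-induced carotid thrombosis or cuticle/mesenteric bleeding time. End points were thrombus weight and blood flow. Blood was drawn at the end of the thrombosis protocol for ex vivo aggregation. ID50 values derived; SEM reported.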

[10] = tested on: Oryctolagus cuniculus; assay: Cardiotoxicity in rabbit assessed as increase in QTc at 10 to 30 mg/kg, iv by surface electrocardiography; assay type: toxicity, organism-based; design: dose 10-30 mg/kg, route intravenous; conditions: in vivo; how it was run: as §2
[11] = Aqueous solubility of the compound at pH 6.5; assay type: physicochemical; conditions: aqueous medium
How it was run: (§5)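 Aqueous solubility taken on crystalline material: free base at pH 6.5, mono-methanesulfonic acid salt at pH 3.9.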

[12] = Volume of distribution at steady state in dog at 0.2 mg/kg, iv and 5 mg/kg, po; assay type: ADME, organism-based, Canis lupus familiaris; conditions: in vivo, read-out: Vdss
How it was run: (§6)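 Dog and cynomolgus PK used the methanesulfonic acid salt at 0.2 mg/kg IV and 5 mg/kg PO; clearance, Vdss, half-life and oral bioavailability determined.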

[13] = Aqueous solubility of the compound at pH 3.9; assay type: physicochemical; conditions: aqueous medium, read-out: Activity; how it was run: as §5
[14] = tested on: Rattus norvegicus; assay: Antithrombotic activity in po dosed pentobarbital anesthetized rat assessed as reduction in FeCl2-induced thrombus weight administered 1 hr prior to FeCl2 challenge
[15] = Half life in cynomolgus monkey at 0.2 mg/kg, iv and 5 mg/kg, po; assay type: ADME, organism-based, Macaca fascicularis; conditions: in vivo; how it was run: as §6
[16] = tested on: Blood; assay: Drug uptake in rat blood at 3 mg/kg, po; assay type: ADME, organism-based; design: dose 3 mg/kg, route oral; conditions: in vivo, read-out: Drug uptake
[17] = tested on: Rattus norvegicus; assay: Ex vivo inhibition of platelet aggregation in po dosed pentobarbital anesthetized rat administered 1 hr prior to FeCl2 challenge; assay type: functional; how it was run: as §4
[18] = tested on: Blood; assay: Drug uptake in rat blood at 0.3 mg/kg, po; assay type: ADME, organism-based; design: dose 0.3 mg/kg, route oral; conditions: in vivo, read-out: Drug uptake
[19] = tested on: Rattus norvegicus; assay: Antithrombotic activity in pentobarbital anesthetized rat assessed as reduction in FeCl2-induced thrombus weight at 10 mg/kg, po administered 1 hr prior to FeCl2 challenge; assay type: functional; design: scale not given: the % may be the effect or the level left; how it was run: as §4
[20] = Volume of distribution at steady state in cynomolgus monkey at 0.2 mg/kg, iv and 5 mg/kg, po; assay type: ADME, organism-based, Macaca fascicularis; conditions: in vivo, read-out: Vdss; how it was run: as §6
[21] = Plasma protein binding in rat; assay type: ADME, cell-free; conditions: read-out: PPB (converted)
[22] = tested on: Plasma; assay: Plasma concentration in rabbit at 3 mg/kg, iv; assay type: ADME, organism-based, Oryctolagus cuniculus; design: dose 3 mg/kg, route intravenous; conditions: in vivo; how it was run: as §2
[23] = tested on: Rattus norvegicus; assay: Antiplatelet activity in pentobarbital anesthetized rat assessed as reduction in platelet aggregation at 10 mg/kg, po; assay type: functional; design: scale not given: the % may be the effect or the level left; how it was run: as §4
[24] = Oral bioavailability in dog at 5 mg/kg; assay type: ADME, organism-based, Canis lupus familiaris; conditions: in vivo; how it was run: as §6
[25] = target: hERG (KCNH2) (Homo sapiens, UniProt Q12809); assay: Inhibition of human ERG channel at 1 uM by patch clamp technique
Sequence of hERG (KCNH2) (Q12809 whole entry): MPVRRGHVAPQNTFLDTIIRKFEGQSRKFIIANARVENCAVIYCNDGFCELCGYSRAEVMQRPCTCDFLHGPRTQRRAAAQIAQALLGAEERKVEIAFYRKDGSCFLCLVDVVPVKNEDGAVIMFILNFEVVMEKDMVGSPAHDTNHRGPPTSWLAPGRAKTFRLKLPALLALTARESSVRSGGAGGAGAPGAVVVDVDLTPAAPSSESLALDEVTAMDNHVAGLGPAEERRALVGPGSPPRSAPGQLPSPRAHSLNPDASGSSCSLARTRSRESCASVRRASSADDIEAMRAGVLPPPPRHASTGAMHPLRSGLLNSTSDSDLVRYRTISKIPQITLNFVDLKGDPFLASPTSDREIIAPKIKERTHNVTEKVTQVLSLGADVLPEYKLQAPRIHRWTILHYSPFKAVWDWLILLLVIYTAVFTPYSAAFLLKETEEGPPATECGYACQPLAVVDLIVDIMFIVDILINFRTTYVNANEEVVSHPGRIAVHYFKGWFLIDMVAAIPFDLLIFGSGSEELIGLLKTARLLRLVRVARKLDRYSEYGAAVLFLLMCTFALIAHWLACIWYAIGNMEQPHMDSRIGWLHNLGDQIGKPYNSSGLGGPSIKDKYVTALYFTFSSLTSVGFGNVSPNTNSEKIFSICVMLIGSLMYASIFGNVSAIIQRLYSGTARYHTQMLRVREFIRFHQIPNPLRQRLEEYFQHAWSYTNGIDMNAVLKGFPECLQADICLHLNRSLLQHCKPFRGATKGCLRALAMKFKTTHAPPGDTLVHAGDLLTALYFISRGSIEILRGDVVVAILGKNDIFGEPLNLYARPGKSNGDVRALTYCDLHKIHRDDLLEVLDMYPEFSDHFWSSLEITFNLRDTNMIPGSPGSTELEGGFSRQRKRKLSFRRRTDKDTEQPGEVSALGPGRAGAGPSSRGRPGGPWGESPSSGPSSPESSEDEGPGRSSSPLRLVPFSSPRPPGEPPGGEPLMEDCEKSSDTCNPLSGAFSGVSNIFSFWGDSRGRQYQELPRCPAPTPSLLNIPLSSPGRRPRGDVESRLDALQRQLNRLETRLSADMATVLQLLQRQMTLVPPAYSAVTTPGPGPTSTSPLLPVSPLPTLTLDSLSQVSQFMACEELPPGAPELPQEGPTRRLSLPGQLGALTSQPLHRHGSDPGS
How it was run: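 hERG current measured in vitro by patch clamp at 1 µM.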

[26] = tested on: Rattus norvegicus; assay: Antithrombotic activity in po dosed pentobarbital anesthetized rat assessed as maintainance of blood flow administered 1 hr prior to FeCl2 challenge; assay type: functional, organism-based; how it was run: as §4
[27] = target: P2Y purinoceptor 2 (Homo sapiens, UniProt P41231); assay: Antagonist activity at P2Y2 receptor (unknown origin)
Sequence of P2Y purinoceptor 2 (P41231 whole entry): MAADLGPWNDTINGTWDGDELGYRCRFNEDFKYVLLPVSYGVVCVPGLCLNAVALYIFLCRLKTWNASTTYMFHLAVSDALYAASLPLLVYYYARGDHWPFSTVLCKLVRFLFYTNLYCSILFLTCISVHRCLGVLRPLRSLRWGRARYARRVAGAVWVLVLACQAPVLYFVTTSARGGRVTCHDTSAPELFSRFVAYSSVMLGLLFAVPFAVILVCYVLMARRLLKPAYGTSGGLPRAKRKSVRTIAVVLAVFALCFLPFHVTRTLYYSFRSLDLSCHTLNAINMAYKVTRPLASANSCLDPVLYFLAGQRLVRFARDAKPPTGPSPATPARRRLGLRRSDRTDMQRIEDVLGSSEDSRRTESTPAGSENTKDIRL

[28] = target: T1, P2X purinoceptor 1 (Homo sapiens, UniProt P51575); assay: Antagonist activity at P2X1 receptor (unknown origin) by FLIPR assay
T1 sequence (P51575 whole entry): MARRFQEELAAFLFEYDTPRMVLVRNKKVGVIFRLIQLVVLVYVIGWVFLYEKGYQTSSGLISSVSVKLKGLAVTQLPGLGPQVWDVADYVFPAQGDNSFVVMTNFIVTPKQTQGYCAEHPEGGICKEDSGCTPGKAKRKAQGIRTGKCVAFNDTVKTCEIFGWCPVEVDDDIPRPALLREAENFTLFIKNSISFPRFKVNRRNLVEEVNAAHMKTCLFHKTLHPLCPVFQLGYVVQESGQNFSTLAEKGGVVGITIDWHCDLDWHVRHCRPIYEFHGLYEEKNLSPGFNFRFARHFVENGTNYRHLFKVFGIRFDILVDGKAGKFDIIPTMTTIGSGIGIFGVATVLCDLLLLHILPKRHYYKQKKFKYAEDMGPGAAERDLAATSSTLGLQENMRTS

[29] = tested on: Rattus norvegicus; assay: Antithrombotic activity in pentobarbital anesthetized rat assessed as preservation of blood flow at 10 mg/kg, po administered 1 hr prior to FeCl2 challenge; assay type: functional, organism-based; design: dose 10 mg/kg; how it was run: as §4
[30] = Half life in dog at 0.2 mg/kg, iv and 5 mg/kg, po; assay type: ADME, organism-based, Canis lupus familiaris; conditions: in vivo; how it was run: as §6
[31] = Clearance in dog at 0.2 mg/kg, iv and 5 mg/kg, po; assay type: ADME, organism-based, Canis lupus familiaris; conditions: in vivo; how it was run: as §6
[32] = tested on: Oryctolagus cuniculus; assay: Cardiotoxicity in rabbit assessed as QRS interval at 3 to 30 mg/kg, iv by surface electrocardiography; assay type: toxicity, organism-based; design: dose 3-30 mg/kg, route intravenous; conditions: in vivo; how it was run: as §2
[33] = Oral bioavailability in cynomolgus monkey at 5 mg/kg; assay type: ADME, organism-based, Macaca fascicularis; conditions: in vivo; how it was run: as §6
[34] = tested on: Blood; assay: Drug uptake in rat blood at 10 mg/kg, po; assay type: ADME, organism-based; design: dose 10 mg/kg, route oral; conditions: in vivo, read-out: Drug uptake
[35] = target: P2Y purinoceptor 12 (Homo sapiens, UniProt Q9H244); assay: Antagonist activity at P2Y12 receptor (unknown origin)
Sequence of P2Y purinoceptor 12 (Q9H244 whole entry): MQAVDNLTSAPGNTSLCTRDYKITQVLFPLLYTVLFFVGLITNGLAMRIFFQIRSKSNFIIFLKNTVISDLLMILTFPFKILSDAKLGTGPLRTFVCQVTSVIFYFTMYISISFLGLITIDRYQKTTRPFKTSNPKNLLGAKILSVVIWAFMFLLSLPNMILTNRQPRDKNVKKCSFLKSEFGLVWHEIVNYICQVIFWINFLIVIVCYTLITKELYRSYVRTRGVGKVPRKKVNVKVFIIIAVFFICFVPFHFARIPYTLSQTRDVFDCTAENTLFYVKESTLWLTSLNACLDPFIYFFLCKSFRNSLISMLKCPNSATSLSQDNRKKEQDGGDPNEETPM

[36] = Plasma protein binding in human; assay type: ADME, cell-free; conditions: read-out: PPB (converted)
[37] = tested on: Plasma; assay: Plasma concentration in rabbit at 30 mg/kg, iv; assay type: ADME, organism-based, Oryctolagus cuniculus; design: dose 30 mg/kg, route intravenous; conditions: in vivo; how it was run: as §2
[38] = Plasma protein binding in rabbit; assay type: ADME, cell-free, Oryctolagus cuniculus; conditions: read-out: PPB (converted)
[39] = tested on: Rattus norvegicus; assay: Toxicity in rat assessed as prolongation of cuticle bleeding time at 10 mg/kg, po relative to control; assay type: organism-based; design: dose 10 mg/kg, route oral; conditions: in vivo; how it was run: as §3
[40] = Clearance in cynomolgus monkey at 0.2 mg/kg, iv and 5 mg/kg, po; assay type: ADME, organism-based, Macaca fascicularis; conditions: in vivo; how it was run: as §6

CC(C)(C)CN1CCC2(CC1)CN(c1ccccc1NC(=O)Nc1ccc(OC(F)(F)F)cc1)c1c(O)ccc(Cl)c12
IC50 [1]: 450 nM | Stability [2]: 79% | Stability [3]: 88% | IC50 [4]: 0.04 nM

CC(C)(C)CN1CCC2(CC1)CN(c1ccccc1NC(=O)Nc1nc3ccc(Cl)cc3s1)c1c(O)ccc(Cl)c12
IC50 [1]: 320 nM | Stability [2]: 96% | Stability [3]: 93% | IC50 [4]: 0.17 nM

CC(C)(C)CN1CCC2(CC1)CN(c1ccccc1NC(=O)Nc1ccc(OC(F)(F)F)cc1)c1c(O)ccc(C#N)c12
IC50 [1]: 1100 nM | Stability [2]: 59% | Stability [3]: 51% | IC50 [4]: 0.04 nM

CC(C)(C)CN1CCC2(CC1)CN(c1ccccc1NC(=O)Nc1nc3ccc(Cl)nc3s1)c1c(O)ccc(Cl)c12
concentration [5]: 62000 nM | IC50 [1]: 130 nM | fold change (FC) [6]: 2.2 | concentration [7]: 39 nM | Activity [8]: Non-toxic | Activity [9]: Dose-dependent effect | Activity [10]: Non-toxic | Stability [2]: 94% | solubility [11]: < 1 µg/mL | Vd [12]: 2.5 L/kg | solubility [13]: 680 µg/mL (≈ 1110 µM) | Stability [3]: 93% | IC50 [14]: 130 nM | ED50 ([14]; po, read-out: ID50): 7.3 mg/kg | half-life [15]: 8.2 h | concentration [16]: 81 nM | Activity [17]: Dose-dependent effect | ED50 ([17]; read-out: ID50 (the source's name)): 6.6 mg/kg | concentration [18]: 7 nM | Activity [19]: 66% | Vd [20]: 3.3 L/kg | fraction unbound [21]: 0.002 | concentration [22]: 24000 nM | Activity [23]: 74% | bioavailability [24]: 27% | inhibition at 1 µM [25]: 96% | Activity [26]: Dose-dependent effect | IC50 [27]: > 10000 nM | IC50 [28]: 180 nM | Activity [29]: Active | half-life [30]: 9.4 h | clearance [31]: 4 mL/min/kg | Activity [32]: Non-toxic | bioavailability [33]: 22% | concentration [34]: 240 nM | IC50 [35]: > 10000 nM | IC50 [4]: 0.12 nM | fraction unbound [36]: 0.007 | concentration [37]: 158000 nM | fraction unbound [38]: 0.007 | fold change (FC) [39]: 2.5 | clearance [40]: 7.7 mL/min/kg

COC(=O)c1ccc(O)c2c1C1(CCN(CC(C)(C)C)CC1)CN2c1ccccc1NC(=O)Nc1ccc(OC(F)(F)F)cc1
IC50 [1]: 700 nM | Stability [2]: 48% | Stability [3]: 57% | IC50 [4]: 0.15 nM
